Experimental findings from ChEMBL document CHEMBL2331332 (J Med Chem, 2013) are described below.

pIC50: −log10 of the molar value. Activity calls are given as the source filed them. The calls are words filed in the database; no cut-off is given here. Some results are limits rather than exact numbers.

For experiment [1], the target named is T1, Prostaglandin E synthase (Homo sapiens) (UniProt O14684).
T1 sequence (whole entry): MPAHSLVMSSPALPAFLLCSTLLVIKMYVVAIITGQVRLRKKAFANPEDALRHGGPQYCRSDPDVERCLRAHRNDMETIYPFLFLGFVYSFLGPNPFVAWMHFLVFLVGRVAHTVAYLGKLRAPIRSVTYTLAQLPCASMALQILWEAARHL
As to the kind of experiment: Inhibition of full-length microsomal PGES-1 (unknown origin) expressed in Escherichia coli Rosetta(DE3) using PGH2 as substrate assessed as PGH2 conversion to PGE2 at 10 uM incubated 15 mins prior to substrate addition measured after 1 min by EIA.

In experiment [2] the test system is Prostaglandin G/H synthase 1 (COX-1). As to the kind of experiment: Inhibition of COX-1 (unknown origin)-mediated TMPD oxidation using PGG2 as substrate at 100 uM incubated 15 mins prior to substrate addition measured after 36 secs by spectrophotometric analysis. The settings on record: Homo sapiens.
In experiment [3] the target is T2, Polyunsaturated fatty acid 5-lipoxygenase (Homo sapiens) (UniProt P09917).
T2 sequence (whole entry): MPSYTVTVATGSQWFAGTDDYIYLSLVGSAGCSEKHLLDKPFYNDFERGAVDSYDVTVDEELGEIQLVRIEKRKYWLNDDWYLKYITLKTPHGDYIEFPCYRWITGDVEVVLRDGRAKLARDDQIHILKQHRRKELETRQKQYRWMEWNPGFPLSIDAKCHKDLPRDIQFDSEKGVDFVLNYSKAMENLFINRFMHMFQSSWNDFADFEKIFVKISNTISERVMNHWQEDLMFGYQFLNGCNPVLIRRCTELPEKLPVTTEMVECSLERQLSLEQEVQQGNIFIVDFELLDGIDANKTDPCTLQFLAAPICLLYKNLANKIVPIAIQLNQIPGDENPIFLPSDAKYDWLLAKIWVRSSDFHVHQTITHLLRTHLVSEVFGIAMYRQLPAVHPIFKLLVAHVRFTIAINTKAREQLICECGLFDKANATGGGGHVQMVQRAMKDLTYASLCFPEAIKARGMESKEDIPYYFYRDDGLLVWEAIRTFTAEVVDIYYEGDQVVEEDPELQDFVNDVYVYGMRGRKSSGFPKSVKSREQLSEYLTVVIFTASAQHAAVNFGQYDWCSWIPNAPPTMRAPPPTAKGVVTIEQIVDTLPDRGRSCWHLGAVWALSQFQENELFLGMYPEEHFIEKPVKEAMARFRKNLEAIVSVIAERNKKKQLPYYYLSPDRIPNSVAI
Kind of experiment: Inhibition of 5-LOX-mediated LTB4 formation in human whole blood at 10 uM incubated for 20 mins prior to substrate addition measured after 0.5 hrs by EIA in presence of calcium ionophore A23187. A digest of the protocol: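 Human whole blood was stimulated with calcium ionophore A23187 (final 20 μg/mL) for 0.5 h at 37 °C to induce LTB4 formation. Compounds were tested at 10 μM.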

In experiment [4] the target is T3, Prostaglandin E synthase (Homo sapiens, UniProt O14684).
T3 sequence (O14684 whole entry): T1 sequence (whole entry)
As to the kind of experiment: Inhibition of PGES-1 in human whole blood assessed as LPS-induced PGE2 formation incubated for 15 mins prior to LPS addition measured after 24 hrs by EIA. The procedure, abridged: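 Fresh heparinized blood came from healthy volunteers free of NSAIDs for at least 14 days. It was preincubated 15 min at 37 °C with compound or DMSO vehicle. LPS (final 100 μg/mL) was then added for 24 h at 37 °C. Plasma was obtained by centrifugation at 4 °C, and PGE2 was read by EIA.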

Experiment [5] concerns Prostaglandin G/H synthase 2 (COX-2). Kind of experiment: Inhibition of COX-2 (unknown origin)-mediated TMPD oxidation using PGG2 as substrate at 100 uM incubated 15 mins prior to substrate addition measured after 36 secs by spectrophotometric analysis. The settings on record: Homo sapiens.
Experiment [6] has as its target T3, Prostaglandin E synthase. As to the kind of experiment: Inhibition of full-length microsomal PGES-1 (unknown origin) expressed in Escherichia coli Rosetta(DE3) using PGH2 as substrate assessed as inhibition of PGH2 conversion to PGE2 incubated 15 mins prior to substrate addition measured after 1 min by EIA. A digest of the protocol: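 Reactions used 2.5 mM cofactor and 17 μM PGH2 for 1 min at 4 °C, then were stopped, and PGE2 was quantified by EIA. IC50 came from dose-response curves. Mean ± SEM, n = 3.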

Experiment [7] deals with T2, Polyunsaturated fatty acid 5-lipoxygenase (Homo sapiens). As to the kind of experiment: Inhibition of 5-LOX (unknown origin) at 10 uM by human whole blood LTB4 assay.
The target of experiment [8] is T1, Prostaglandin E synthase (Homo sapiens). Kind of experiment: Competitive inhibition of full-length microsomal PGES-1 (unknown origin) expressed in Escherichia coli Rosetta(DE3) using PGH2 as substrate incubated for 5 mins prior to substrate addition relative to control.
Experiment [9] shares this target. Kind of experiment: Competitive inhibition of full-length microsomal PGES-1 (unknown origin) expressed in Escherichia coli Rosetta(DE3) using PGH2 as substrate incubated for 5 mins prior to substrate addition relative to control in presence of increased substrate concentration.
Experiment [10] shares this target. As to the kind of experiment: Competitive inhibition of full-length microsomal PGES-1 (unknown origin) expressed in Escherichia coli Rosetta(DE3) using PGH2 as substrate preincubated for 15 mins relative to control in presence of higher glutathione disulfide concentration. A digest of the protocol: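 This GSSG control repeated the cofactor competition setup, with added GSH replaced by GSSG at the same final mass-volume percentage. 2.5 mM GSH was always present, and PGH2 was 17 μM. Preincubation was 15 min at 4 °C. Zero inhibition was set from the GSH activity curve, and PGE2 was read by EIA. Mean ± SEM, n = 3.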

For experiment [11] the target is unchanged. As to the kind of experiment: Competitive inhibition of full-length microsomal PGES-1 (unknown origin) expressed in Escherichia coli Rosetta(DE3) using PGH2 as substrate preincubated for 15 mins relative to control in presence of 2.5 mM of cofactor GSH.
Experiment [12] shares this target. As to the kind of experiment: Competitive inhibition of full-length microsomal PGES-1 (unknown origin) expressed in Escherichia coli Rosetta(DE3) using PGH2 as substrate preincubated for 15 mins relative to control in presence of 25 mM of cofactor GSH.
Experiment [13] shares this target. Kind of experiment: Inhibition of microsomal PGES-1 (unknown origin) expressed in Escherichia coli using PGH2 as substrate assessed as inhibition of PGE2 formation at 10 uM by reversed phase HPLC analysis.

`CCOc1cc(/C=C2/C(=O)N(c3ccc(Cl)cc3)N=C2C)ccc1OCC(=O)O`: the inhibition in [1] is 10%.
In the case of `CC1=NN(c2ccc([N+](=O)[O-])cc2)C(=O)/C1=N\Nc1ccccc1C(=O)O`, the inhibition in experiment [2] was 1%; in [3], under 1%; in experiment [5], 2.5%; in [7], 10%. Further, the negative-log IC50 (pIC50) in [4] is 4.77; in [6] it was 8.00.
`COc1ccc(-c2nnc(SCC(=O)c3ccc4c(c3)Cc3ccccc3-4)nc2-c2ccc(OC)cc2)cc1`: the inhibition was 2.1% in experiment [2]; over 60% in experiment [8]; under 1% in experiment [3]; under 1% in [5]; 0% in experiment [9]; 80% in experiment [11]. In addition, the inhibition is 20% in experiment [7] and under 15% in experiment [12]. In addition, the pIC50 in experiment [4] is 6.52; in experiment [6], 8.40. For the same compound, the inhibition entry in [10] is “Active”.
With `CCOC(=O)C1=C(C)N=c2s/c(=C\c3ccc(-c4ccc(Cl)c(C(=O)O)c4)o3)c(=O)n2C1c1ccccc1Cl` (configuration not stated), the inhibition is under 1% in [2]; over 60% in experiment [8]; under 1% in experiment [3]; 12.9% in experiment [5]; 0% in [9]; 80% in experiment [11]. For the same compound, the inhibition was under 1% in experiment [7] and under 15% in experiment [12]. Further, the pIC50 in experiment [4] is 5.19; in experiment [6], 8.70. In addition, the inhibition entry in experiment [10] is “Active”.
For `Cc1ccc2oc(-c3cccc(NC(=O)c4ccccc4[N+](=O)[O-])c3)nc2c1`, in experiment [13], the inhibition was 50%.
As for `COc1cc(NC(=O)c2nn3c(C(F)(F)F)cc(-c4ccc(Br)cc4)nc3c2Cl)cc([N+](=O)[O-])c1`, the inhibition in experiment [2] was under 1%; in [3], under 1%; in [5], -2.2%; in [7] it was 39%. Moreover, the pIC50 is 5.07 in experiment [4] and 8.01 in experiment [6].
For the compound `O=C(O)CN1C(=O)/C(=C2/C(=O)N(CC(=O)O)c3ccccc32)SC1=S`, the inhibition in experiment [2] was under 1%; in experiment [8] it was over 60%; in [3], under 1%; in [5] it was 14.7%; in [9], 0%; in experiment [11], 80%. In addition, the inhibition is under 1% in experiment [7] and under 15% in experiment [12]. Moreover, the pIC50 is 5.42 in experiment [4] and 8.74 in experiment [6]. Moreover, the inhibition result in experiment [10] was “Active”.

The term inhibition denotes the relative decrease from the control value, in per cent. As a reminder, the pIC50 is the IC50 on a negative log10 scale, so that one unit is a factor of ten.
